Assay results published in ChEMBL document CHEMBL3108721, “4,4'-Unsymmetrically substituted 3,3'-biphenyl alpha helical proteomimetics as potential coactivator binding inhibitors” (Bioorg Med Chem, 2014).

How the values were obtained:
[1] = molecular target: T1, Estrogen receptor (Homo sapiens) (UniProt P03372); test: Inhibition of ER-alpha (unknown origin) transcriptional activity expressed in ER-negative human SKBR3 cells coexpressing ERE assessed as change in reporter gene activity after 40 hrs relative to control; type: cell-based; parameters: concentration or dose not given beside the values; details: SK-BR-3
T1 sequence (whole entry): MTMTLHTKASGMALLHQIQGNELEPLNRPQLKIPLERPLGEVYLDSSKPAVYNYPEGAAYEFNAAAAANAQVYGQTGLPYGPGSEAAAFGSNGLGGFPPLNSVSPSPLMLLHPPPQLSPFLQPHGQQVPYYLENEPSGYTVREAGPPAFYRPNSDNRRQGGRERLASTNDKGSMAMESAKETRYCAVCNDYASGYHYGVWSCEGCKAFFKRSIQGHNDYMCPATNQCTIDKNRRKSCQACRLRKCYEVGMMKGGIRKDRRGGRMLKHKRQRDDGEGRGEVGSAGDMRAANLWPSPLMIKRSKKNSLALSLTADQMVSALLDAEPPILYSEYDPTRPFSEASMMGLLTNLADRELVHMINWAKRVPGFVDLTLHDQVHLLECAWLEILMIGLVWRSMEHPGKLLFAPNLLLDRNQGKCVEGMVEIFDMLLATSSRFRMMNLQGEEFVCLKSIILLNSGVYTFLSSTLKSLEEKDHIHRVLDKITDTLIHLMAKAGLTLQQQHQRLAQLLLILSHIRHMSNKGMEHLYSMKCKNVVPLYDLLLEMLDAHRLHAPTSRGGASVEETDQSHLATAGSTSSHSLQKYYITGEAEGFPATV
Procedure, shortened: (§1)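 ER-negative SKBR3 cells cotransfected with 3xERE-TATA-luciferase, RST7-ERα and pCMV-β-gal for normalization. […] Scored as >50% decrease or increase at <20, 20–50 or >50 μM, or <20% change. 4-hydroxytamoxifen as antagonist control. Cell death above 50 μM flagged.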

[2] = molecular target: T1, Estrogen receptor (Homo sapiens); test: Inhibition of ER-alpha (unknown origin) transcriptional activity expressed in ER-negative human SKBR3 cells coexpressing ERE assessed as change in reporter gene activity after 40 hrs in presence of estradiol relative to control; type: cell-based; parameters: concentration or dose not given beside the values; details: SK-BR-3; procedure, shortened: as §1
[3] = molecular target: T1, Estrogen receptor (Homo sapiens); test: Competitive inhibition of ER-alpha (unknown origin)-GRIP1 interaction expressed in human HepG2 cells assessed as change in reporter gene activity after 40 hrs relative to control; type: cell-based; parameters: concentration or dose not given beside the values
Procedure, shortened: (§2)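 HepG2 cells transfected with VP16-ERα, Gal4-DBD-fused GRIP1 LxxLL2 peptide and 5xGal4Luc3 reporter. […] Scored as >50% decrease or increase at <20, 20–50 or >50 μM, or <20% change. 4-hydroxytamoxifen as antagonist control. Cell death and precipitation flagged.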

[4] = molecular target: T1, Estrogen receptor (Homo sapiens); test: Competitive inhibition of ER-alpha (unknown origin)-GRIP1 interaction expressed in human HepG2 cells assessed as change in reporter gene activity after 40 hrs in presence of estradiol relative to control; type: cell-based; parameters: concentration or dose not given beside the values; procedure, shortened: as §2
[5] = molecular target: T1, Estrogen receptor (Homo sapiens); test: Competitive inhibition of ER-alpha (unknown origin)-GRIP1 interaction expressed in human HepG2 cells assessed as decrease in reporter gene activity at >50 uM after 40 hrs in presence of estradiol relative to control; type: cell-based; parameters: scale not given: the % may be the effect or the level left; procedure, shortened: as §2
[6] = molecular target: T1, Estrogen receptor (Homo sapiens); test: Inhibition of ER-alpha (unknown origin) transcriptional activity expressed in ER-negative human SKBR3 cells coexpressing ERE assessed as increase in reporter gene activity at 20 to 50 uM after 40 hrs relative to control; type: cell-based; parameters: scale not given: the % may be the effect or the level left; details: SK-BR-3; procedure, shortened: as §1
[7] = molecular target: T1, Estrogen receptor (Homo sapiens); test: Competitive inhibition of ER-alpha (unknown origin)-GRIP1 interaction expressed in human HepG2 cells assessed as increase in reporter gene activity at >50 uM after 40 hrs relative to control; type: cell-based; parameters: scale not given: the % may be the effect or the level left; procedure, shortened: as §2
HepG2 [8] = test: Cytotoxicity against human HepG2 cells expressing ER-alpha coexpressing GRIP1 assessed as cell death at >50 uM; type: cell-based; procedure, shortened: as §2
HepG2 [9] = test: Cytotoxicity against human HepG2 cells expressing ER-alpha coexpressing GRIP1 assessed as cell death at >50 uM in presence of estradiol; type: cell-based; procedure, shortened: as §2
[10] = molecular target: T1, Estrogen receptor (Homo sapiens); test: Inhibition of ER-alpha (unknown origin) transcriptional activity expressed in ER-negative human SKBR3 cells coexpressing ERE assessed as increase in reporter gene activity at >50 uM after 40 hrs relative to control; type: cell-based; parameters: scale not given: the % may be the effect or the level left; details: SK-BR-3; procedure, shortened: as §1
[11] = Cytotoxicity against ER-negative human SKBR3 cells expressing ER-alpha coexpressing ERE assessed as cell death at >50 uM; type: cell-based; details: sk-br-3; procedure, shortened: as §1
[12] = Cytotoxicity against ER-negative human SKBR3 cells expressing ER-alpha coexpressing ERE assessed as cell death at >50 uM in presence of estradiol; type: cell-based; details: sk-br-3; procedure, shortened: as §1
[13] = molecular target: T1, Estrogen receptor (Homo sapiens); test: Inhibition of ER-alpha (unknown origin) transcriptional activity expressed in ER-negative human SKBR3 cells coexpressing ERE assessed as decrease in reporter gene activity at <20 uM after 40 hrs relative to control; type: cell-based; parameters: scale not given: the % may be the effect or the level left; details: SK-BR-3; procedure, shortened: as §1
[14] = molecular target: T1, Estrogen receptor (Homo sapiens); test: Inhibition of ER-alpha (unknown origin) transcriptional activity expressed in ER-negative human SKBR3 cells coexpressing ERE assessed as decrease in reporter gene activity at <20 uM after 40 hrs in presence of estradiol relative to control; type: cell-based; parameters: scale not given: the % may be the effect or the level left; details: SK-BR-3; procedure, shortened: as §1
[15] = molecular target: T1, Estrogen receptor (Homo sapiens); test: Competitive inhibition of ER-alpha (unknown origin)-GRIP1 interaction expressed in human HepG2 cells assessed as decrease in reporter gene activity at <20 uM after 40 hrs relative to control; type: cell-based; parameters: scale not given: the % may be the effect or the level left; procedure, shortened: as §2
[16] = molecular target: T1, Estrogen receptor (Homo sapiens); test: Competitive inhibition of ER-alpha (unknown origin)-GRIP1 interaction expressed in human HepG2 cells assessed as decrease in reporter gene activity at <20 uM after 40 hrs in presence of estradiol relative to control; type: cell-based; parameters: scale not given: the % may be the effect or the level left; procedure, shortened: as §2
Estrogen receptor = molecular target: T2, Estrogen receptor (Homo sapiens, UniProt P03372); test: Competitive inhibition of ER-alpha (unknown origin) ligand binding pocket expressed in ER-negative human SKBR3 cells coexpressing ERE using estradiol as substrate; type: cell-based, SK-BR-3
T2 sequence (P03372 whole entry): T1 sequence (whole entry)
Procedure, shortened: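 SKBR3 (ER-negative breast cancer) cells were transfected with RST7–ERα, a 3xERE-TATA-luciferase reporter and a pCMV-β-gal normalization control. […] Cells were incubated 40 h, then luciferase reporter activity was read.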

[17] = molecular target: T1, Estrogen receptor (Homo sapiens); test: Competitive inhibition of ER-alpha (unknown origin)-GRIP1 interaction expressed in human HepG2 cells assessed as decrease in reporter gene activity at 20 to 50 uM after 40 hrs relative to control; type: cell-based; parameters: scale not given: the % may be the effect or the level left; procedure, shortened: as §2
[18] = molecular target: T1, Estrogen receptor (Homo sapiens); test: Competitive inhibition of ER-alpha (unknown origin)-GRIP1 interaction expressed in human HepG2 cells assessed as decrease in reporter gene activity at 20 to 50 uM after 40 hrs in presence of estradiol relative to control; type: cell-based; parameters: scale not given: the % may be the effect or the level left; procedure, shortened: as §2
[19] = molecular target: T1, Estrogen receptor (Homo sapiens); test: Competitive inhibition of ER-alpha (unknown origin)-GRIP1 interaction expressed in human HepG2 cells assessed as increase in reporter gene activity at <20 uM after 40 hrs relative to control; type: cell-based; parameters: scale not given: the % may be the effect or the level left; procedure, shortened: as §2
[20] = molecular target: T1, Estrogen receptor (Homo sapiens); test: Competitive inhibition of ER-alpha (unknown origin)-GRIP1 interaction expressed in human HepG2 cells assessed as increase in reporter gene activity at <20 uM after 40 hrs in presence of estradiol relative to control; type: cell-based; parameters: scale not given: the % may be the effect or the level left; procedure, shortened: as §2
[21] = molecular target: T1, Estrogen receptor (Homo sapiens); test: Inhibition of ER-alpha (unknown origin) transcriptional activity expressed in ER-negative human SKBR3 cells coexpressing ERE assessed as increase in reporter gene activity at <20 uM after 40 hrs relative to control; type: cell-based; parameters: scale not given: the % may be the effect or the level left; details: SK-BR-3; procedure, shortened: as §1

Row | SMILES | Activity [1] [%] | Activity [2] [%] | Activity [3] [%] | Activity [4] [%] | Activity (HepG2 [8]) | Activity (HepG2 [9]) | other results
1 | CCCCCCCc1cc(-c2ccc(O)cc2)ccc1OCC(=O)OCC | < 20 | < 20 | < 20 | < 20 | – | – | –
2 | CCCCCCCc1cc(-c2ccc(OCCN(C)C)cc2)ccc1OCC(=O)OCC | < 20 | < 20 | < 20 | – | – | – | Activity [5]: > 50%
3 | CCOC(=O)COc1ccc(-c2ccc(O)c(Cc3ccc4ccccc4c3)c2)cc1 | – | < 20 | – | < 20 | Toxic | Toxic | Activity [6]: > 50%; Activity [7]: > 50%
4 | CCOC(=O)COc1ccc(-c2ccc(OCCN(C)C)c(Cc3ccc4ccccc4c3)c2)cc1Cc1ccc2ccccc2c1 | – | < 20 | – | < 20 | Toxic | Toxic | Activity [10]: > 50%; Activity [11]: Toxic; Activity [12]: Toxic; Activity [7]: > 50%
5 | CCCCCCCc1cc(-c2ccc(OCC(=O)OCC)c(CCCCCCC)c2)ccc1O | < 20 | < 20 | < 20 | < 20 | – | – | –
6 | CCOC(=O)COc1ccc(-c2ccc(OCCN(C)C)c(Cc3ccc(-c4ccccc4)cc3)c2)cc1 | – | – | – | – | Toxic | Toxic | Activity [13]: > 50%; Activity [14]: > 50%; Activity [15]: > 50%; Activity [16]: > 50%; IC50 (Estrogen receptor): 3.1 µM
7 | CCOC(=O)COc1ccc(-c2ccc(O)cc2)cc1Cc1ccc2ccccc2c1 | < 20 | < 20 | < 20 | – | – | – | Activity [5]: > 50%
8 | CCCCCCCc1cc(-c2ccc(OCC(=O)OCC)cc2)ccc1OCCN(C)C | – | < 20 | – | < 20 | – | – | Activity [10]: > 50%; Activity [7]: > 50%
9 | CCOC(=O)COc1ccc(-c2ccc(OCCN(C)C)c(Cc3ccc(-c4ccccc4)cc3)c2)cc1Cc1ccc(-c2ccccc2)cc1 | – | < 20 | < 20 | < 20 | – | – | Activity [6]: > 50%
10 | CCOC(=O)COc1ccc(-c2ccc(O)c(Cc3ccc(-c4ccccc4)cc3)c2)cc1 | < 20 | < 20 | – | – | – | – | Activity [17]: > 50%; Activity [18]: > 50%
11 | CCOC(=O)COc1ccc(-c2ccc(O)c(CC3CCCCC3)c2)cc1CC1CCCCC1 | < 20 | < 20 | < 20 | < 20 | Toxic | Toxic | –
12 | CCOC(=O)COc1ccc(-c2ccc(OCCN(C)C)c(Cc3ccc4ccccc4c3)c2)cc1 | – | < 20 | – | – | – | – | Activity [19]: > 50%; Activity [20]: > 50%; Activity [21]: > 50%
